In series [1] the target is Retinoic acid receptor RXR-alpha/oxysterols receptor LXR-alpha (Homo sapiens, UniProt Q13133). Put plainly: Binding affinity to His-LXRalpha/FLAG-RXRalpha (unknown origin) by FITC-labeled T0901317 based fluorescence polarization assay. The series is classed as protein-complex assay.
Series [2] has as its target Retinoic acid receptor RXR-alpha/oxysterols receptor LXR-beta (Homo sapiens, UniProt P55055). Nature of the series: Binding affinity to His-LXRbeta/FLAG-RXRalpha (unknown origin) by FITC-labeled T0901317 based fluorescence polarization assay. The series is classed as protein-complex assay. On the technique in general: Polarisation of emitted light reports the rotation of a fluorescent probe.

Series [3] deals with T1, Oxysterols receptor LXR-beta (Homo sapiens) (UniProt P55055).
T1 sequence (whole entry): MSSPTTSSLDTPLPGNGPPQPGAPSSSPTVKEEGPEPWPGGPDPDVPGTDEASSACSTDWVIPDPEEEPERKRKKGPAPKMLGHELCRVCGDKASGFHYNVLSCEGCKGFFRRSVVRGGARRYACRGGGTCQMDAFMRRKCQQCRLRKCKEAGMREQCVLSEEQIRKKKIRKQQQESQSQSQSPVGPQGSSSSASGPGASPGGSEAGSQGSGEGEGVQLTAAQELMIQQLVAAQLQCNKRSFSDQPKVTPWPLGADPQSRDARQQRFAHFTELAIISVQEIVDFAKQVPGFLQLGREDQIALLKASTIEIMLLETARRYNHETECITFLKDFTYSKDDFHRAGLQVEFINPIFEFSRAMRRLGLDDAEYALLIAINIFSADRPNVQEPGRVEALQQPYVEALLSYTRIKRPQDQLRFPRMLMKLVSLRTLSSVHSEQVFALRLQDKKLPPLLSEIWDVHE
Put plainly: Agonist activity at human LXRbeta expressed in African green monkey kidney CV1 cells co-expressing pTAL-LXRE including LXR response element incubated for 20 hrs by luciferase reporter gene assay relative to T0901317. Type of series: cell-based. To be noted: CV-1. Put shortly: (§1)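 CV-1 cells grown in DMEM with 10% charcoal/dextran-treated FBS at 37 °C, seeded 20 h before transfection. Cells were lipofected with pcDNA-hLXRa or pcDNA-hLXRb plus the pTAL-LXRE luciferase reporter. After 3 h, medium was added, then compound in DMSO. Incubation about 20 h before luciferase luminescence read-out.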

In series [4] the target is T2, Oxysterols receptor LXR-alpha (Homo sapiens) (UniProt Q13133).
T2 sequence (whole entry): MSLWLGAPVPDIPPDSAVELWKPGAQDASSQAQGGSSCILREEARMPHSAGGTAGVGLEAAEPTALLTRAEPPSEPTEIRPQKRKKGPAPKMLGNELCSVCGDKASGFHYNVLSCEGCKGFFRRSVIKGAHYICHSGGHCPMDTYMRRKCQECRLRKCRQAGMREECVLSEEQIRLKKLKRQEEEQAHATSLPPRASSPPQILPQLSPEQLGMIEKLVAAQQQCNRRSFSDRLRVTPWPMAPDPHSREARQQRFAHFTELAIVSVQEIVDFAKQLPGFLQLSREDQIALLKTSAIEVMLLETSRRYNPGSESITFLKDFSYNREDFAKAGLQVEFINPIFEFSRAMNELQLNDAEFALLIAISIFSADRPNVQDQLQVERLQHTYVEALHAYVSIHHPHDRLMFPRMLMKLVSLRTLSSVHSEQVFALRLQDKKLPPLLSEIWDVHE
Put plainly: Agonist activity at human LXRalpha expressed in African green monkey kidney CV1 cells co-expressing pTAL-LXRE including LXR response element incubated for 20 hrs by luciferase reporter gene assay relative to T0901317. The series is classed as cell-based. To be noted: CV-1. The gist of the method:
as §1
In general terms: In a reporter assay the amount or activity of a reporter protein is the signal.

Series [5] deals with T3, Oxysterols receptor LXR-alpha (Homo sapiens, UniProt Q13133).
T3 sequence (Q13133 whole entry): T2 sequence (whole entry)
Put plainly: Agonist activity at human LXRalpha expressed in African green monkey kidney CV1 cells co-expressing pTAL-LXRE including LXR response element incubated for 20 hrs by luciferase reporter gene assay. Type of series: cell-based, CV-1.

The subject of series [6] is RAW264.7. Nature of the series: […] of cholesterol efflux in mouse RAW264.7 cells at 0.1 using [4-14C]-cholesterol incubated for 24 hrs by scintillation counting method relative to T0901317. Type of series: functional. The gist of the method:
(§2)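 RAW264.7 cells were labeled 2 days with 0.2 µCi/ml [4-14C]-cholesterol in DMEM/1% FBS and washed with 0.2% BSA/PBS. Medium with or without 10 µg/ml apoAI was added, with compound (final 0.01–1 µM) or DMSO, for about 24 h. Medium and cell radioactivity were counted. ApoAI-dependent efflux % = efflux(+apoAI) minus mean efflux(−apoAI); % efficacy is given at the stated concentration.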

Series [7] has as its target T4, Oxysterols receptor LXR-beta (Homo sapiens, UniProt P55055).
T4 sequence (P55055 whole entry): T1 sequence (whole entry)
Put plainly: Agonist activity at human LXRbeta expressed in African green monkey kidney CV1 cells co-expressing pTAL-LXRE including LXR response element incubated for 20 hrs by luciferase reporter gene assay. The series is classed as cell-based, CV-1. Put shortly: as §1

In series [8] the test system is RAW264.7. Put plainly: […] of cholesterol efflux in mouse RAW264.7 cells at 1 uM using [4-14C]-cholesterol incubated for 24 hrs by scintillation counting method relative to T0901317. Type of series: functional. Put shortly:
as §2

A short description of series [9]: Plasma concentration in mouse at 10 mg/kg, po measured at 6 hrs. Type of series: ADME, organism-based. Put shortly: (§3)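 Mice given a single oral dose of 10 mg/kg. Plasma concentration measured in µg/ml as Cmax and at 6 h.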
Series [10] in a line: Cmax in mouse at 10 mg/kg, po. Also noted: dose 10 mg/kg, route oral. The series is classed as ADME, organism-based. The settings on record: in vivo. Put shortly: as §3
Series [11] has as its system Cynomolgus monkey. Nature of the series: Toxicity in cynomolgus monkey assessed as effect on plasma triglyceride levels at 0.1 to 10 mg/kg, po administered as single dose. The series is classed as organism-based, Macaca fascicularis. The settings on record: in vivo. The gist of the method: (§4)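 Cynomolgus monkeys dosed daily by oral gavage at 0, 0.1, 0.3, 1, 3 or 10 mg/kg for 14 days, n = 6/group. Blood ABCA1 mRNA was measured on Day 1 and Day 14; plasma triglyceride was measured after single and repeated dosing. Mean + SE.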

In series [12] the test system is Cynomolgus monkey. Nature of the series: Increase in ABCA1 mRNA expression in cynomolgus monkey blood at 0.1 to 10 mg/kg, po dosed daily for 14 days measured on day 1. The settings on record: Macaca fascicularis. The series is classed as functional, organism-based. Put shortly: as §4
The subject of series [13] is Cynomolgus monkey. Put plainly: Toxicity in cynomolgus monkey assessed as effect on plasma triglyceride levels at 0.1 to 10 mg/kg, po dosed daily for 14 days. The series is classed as organism-based, Macaca fascicularis. To be noted: in vivo, 336 h. Put shortly: as §4
Series [14] relates to Mus musculus. Nature of the series: Effect on SCD1 mRNA expression in C57Bl/6 mouse liver at 1 mg/kg, po dosed daily for 7 days. Type of series: functional, organism-based. The gist of the method: (§5)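 C57Bl/6 mice dosed daily by oral gavage at 1 mg/kg for 7 days, n = 5/group. Liver FAS and SCD-1 mRNA and plasma TG were then measured. Groups compared with vehicle by Dunnett's test, p <0.05.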

Series [15] has as its system Mus musculus. Put plainly: Toxicity in C57Bl/6 mouse assessed as effect on plasma triglyceride levels at 1 mg/kg, po dosed daily for 7 days. Type of series: organism-based. To be noted: in vivo, 168 h. Put shortly:
as §5

Series [16] relates to Mus musculus. Put plainly: Effect on FAS mRNA expression in C57Bl/6 mouse liver at 1 mg/kg, po dosed daily for 7 days. Type of series: functional, organism-based. The gist of the method:
as §5

The test system of series [17] is Cynomolgus monkey. Nature of the series: Increase in ABCA1 mRNA expression in cynomolgus monkey blood at 0.1 to 10 mg/kg, po dosed daily for 14 days measured on day 14. Type of series: functional, organism-based. The settings on record: Macaca fascicularis. The gist of the method:
as §4

The structures appear in SMILES notation. Activity calls are given as the source filed them. No cut-off for these calls is given here.

Chain of Retinoic acid receptor RXR-alpha/oxysterols receptor LXR-alpha (P19793 whole entry, one chain of several): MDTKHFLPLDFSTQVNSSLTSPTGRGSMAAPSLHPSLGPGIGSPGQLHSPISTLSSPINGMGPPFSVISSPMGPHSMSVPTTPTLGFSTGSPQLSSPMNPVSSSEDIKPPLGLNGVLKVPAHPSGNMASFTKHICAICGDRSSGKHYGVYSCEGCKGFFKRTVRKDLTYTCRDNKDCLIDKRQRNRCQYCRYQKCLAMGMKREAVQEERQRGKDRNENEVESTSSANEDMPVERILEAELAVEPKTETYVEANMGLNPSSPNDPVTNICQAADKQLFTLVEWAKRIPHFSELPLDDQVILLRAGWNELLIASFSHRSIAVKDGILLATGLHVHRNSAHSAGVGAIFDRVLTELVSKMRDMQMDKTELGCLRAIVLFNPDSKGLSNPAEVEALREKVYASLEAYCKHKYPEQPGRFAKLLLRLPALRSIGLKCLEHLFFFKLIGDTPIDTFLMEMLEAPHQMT
Chain of Retinoic acid receptor RXR-alpha/oxysterols receptor LXR-beta (P19793 whole entry, one chain of several): as above

What is called Ki is a measure of affinity in units of concentration, obtained from inhibition or displacement. For the compound `CC(C)(C)OC(=O)c1cc(C(F)(F)F)ccc1COc1ccc(-c2cccc(CC(=O)O)c2)cc1`, the Ki came to 5100 nM in series [1] and 360 nM in series [2].
In general, EC50 refers to the midpoint of the concentration-response curve. As for `CC(C)(C)OC(=O)c1c(COc2ccc(-c3cccc(CC(=O)O)c3)cc2)ccc(C(F)(F)F)c1O`, the Efficacy in [3] turned out to be 27%; in series [4] it was 39%; in the series on RAW264.7 [6], 3%; in the series with RAW264.7 [8], 58%. Further, the values for the EC50 in series [5] and in series [7] were 1300 nM and 530 nM, respectively.
In the case of `CC(C)(C)OC(=O)c1cc(C(F)(F)F)ccc1COc1ccc(-c2ccc(CC(=O)O)cc2)cc1`, the values for the Ki in series [1] and in series [2] were 1000 nM and 260 nM, respectively.
Take `CC(C)(C)OC(=O)c1cc(C(F)(F)F)ccc1COc1ccc(CCCCC(=O)O)cc1`: the Ki in [2] was 630 nM.
As usually defined, the Cmax is the peak of the concentration-time curve. Regarding `CC(=O)N(C)c1ccc(OCc2ccc(C(F)(F)F)c(O)c2C(=O)OC(C)(C)C)cc1`, the Efficacy stood at 76% in [3] and 89% in [4]. The compound further gave a concentration at 6 h in series [9] of 670 ng/mL. The EC50 amounted to 280 nM in [5] and 260 nM in series [7]. The Ki came out at 270 nM in [1] and 170 nM in series [2]. The same compound displayed a Cmax in [10] of 1000 ng/mL.
For the compound `CN(C(=O)CCC(=O)O)c1ccc(OCc2ccc(C(F)(F)F)cc2C(=O)OC(C)(C)C)cc1`, the Ki in series [1] came to 4000 nM; in series [2], 660 nM.
For `CC(C)(C)OC(=O)c1c(COc2ccc(-c3ccc(CC(=O)O)cc3)cc2)ccc(C(F)(F)F)c1O`, the Efficacy was determined as 51% in series [3], 79% in series [4], 57% in the series on RAW264.7 [6] and 69% in the series with RAW264.7 [8]. In addition, the Activity entry is “Non-toxic” in the series on Cynomolgus monkey [11]; “Dose-dependent effect” with Cynomolgus monkey [12]; “Non-toxic” in the series on Cynomolgus monkey [13]; “Non-toxic” in the series with Mus musculus [15]; “Dose-dependent effect” with Cynomolgus monkey [17]. Further, the concentration at 6 h in [9] turned out to be 5300 ng/mL. The 50% effective concentration (EC50) in series [5] is 510 nM; in series [7], 160 nM. In addition, the Cmax in series [10] worked out at 8900 ng/mL. The outcome with Mus musculus [14] and in the series on Mus musculus [16] was inactive.
Take `CC(C)(C)OC(=O)c1cc(C(F)(F)F)ccc1COc1ccc(-c2cccc(C(=O)O)c2)cc1`: the Ki is 6300 nM in [1] and 3400 nM in series [2].
For `CC(C)(C)OC(=O)c1cc(C(F)(F)F)ccc1COc1ccc(-c2ccc(C(=O)O)cc2)cc1` the same measures were greater than 10000 nM and greater than 10000 nM.
Turning to `CC(=O)N(C)c1ccc(OCc2ccc(C(F)(F)F)cc2C(=O)OC(C)(C)C)cc1`, the Efficacy in [3] turned out to be 28%; in series [4] it was 27%. The compound further came in with a concentration at 6 h in series [9] of 1000 ng/mL. In addition, the EC50 in series [5] amounted to 310 nM; in [7] it was 210 nM. Moreover, the Ki turned out to be 870 nM in series [1] and 180 nM in [2]. Further, in series [10], the concentration peaked (Cmax) at 1700 ng/mL.
Turning to `CC(C)(C)OC(=O)c1cc(C(F)(F)F)ccc1COc1ccc(CCCC(=O)O)cc1`, the Ki in [2] is 4900 nM.
For `CC(C)(C)OC(=O)c1cc(C(F)(F)F)ccc1COc1ccc(CCCCCC(=O)O)cc1`, the Ki was 8600 nM in series [1] and 1200 nM in series [2].

The record behind these values is ChEMBL document CHEMBL3608222, “Discovery and structure-guided optimization of tert-butyl 6-(phenoxymethyl)-3-(trifluoromethyl)benzoates as liver X receptor agonists” (Bioorg Med Chem Lett, 2015).
